CHRM4 antagonist: antagonists of human muscarinic M4 receptor (CHRM4) | P08173 | CHO-hM4 cells, ACh EC80, Fluo-8 calcium fluorescence | inhibition, % at 3 µM | hit rate 0.73% among 360,000;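 active = inhibition above its plate's cutoff, the mean inhibition of sample wells plus 3 SD, cut at about 27% in these data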;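 also: 0% = acetylcholine EC80 with DMSO and 100% = DMSO without agonist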
CHRM4 agonist: CHRM4 agonism in calcium assay. hit rate 0.14% among 360,000. CHO-K1 hM4/Gqi5, Fluo-8 calcium fluorescence; vehicle 0%, full acetylcholine response 100%. P08173. AID 624127. activation, % at 3 µM;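 active = activation above the run mean over all test wells plus 3 SD, cut at about 32% in these data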;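 also: peak over basal fluorescence ratio per well then scaled between controls; 0% = DMSO wells and 100% = acetylcholine at EC100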
CHRM5 PAM: positive allosteric modulators of human muscarinic M5 receptor | P08912 | CHO-K1 hM5, Fluo-8 calcium, ACh EC20 PAM; 0% = ACh EC20, 100% = ACh EC100 | activation, % at 3 µM | hit rate 0.3% among 360,000 | AID 624038;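 active = activation above the run cutoff, the mean activation of all test compounds plus 3 SD, cut at about 18% in these data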
Target sequence (P08912 whole entry, looked up): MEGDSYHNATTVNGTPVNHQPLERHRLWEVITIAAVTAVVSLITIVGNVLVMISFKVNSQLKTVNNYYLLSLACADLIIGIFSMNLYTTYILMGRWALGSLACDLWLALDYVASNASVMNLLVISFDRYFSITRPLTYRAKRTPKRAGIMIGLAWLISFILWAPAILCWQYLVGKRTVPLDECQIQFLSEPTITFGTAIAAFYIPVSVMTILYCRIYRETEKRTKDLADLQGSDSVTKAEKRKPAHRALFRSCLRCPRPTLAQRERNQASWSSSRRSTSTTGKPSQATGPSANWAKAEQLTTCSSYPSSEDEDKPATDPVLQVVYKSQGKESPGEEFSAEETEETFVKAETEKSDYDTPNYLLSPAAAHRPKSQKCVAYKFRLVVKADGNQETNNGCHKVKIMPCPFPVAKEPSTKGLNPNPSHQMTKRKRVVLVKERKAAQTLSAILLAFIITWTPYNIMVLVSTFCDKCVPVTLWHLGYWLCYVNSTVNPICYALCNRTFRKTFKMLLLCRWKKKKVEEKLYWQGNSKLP
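system = human M5 receptor in CHO-K1 cells | compound = one concentration, 3 µM final (nominal) | schedule = Post-acetylcholine fluorescence recording 140 s | signal = Fluo-8 calcium dye fluorescence, kinetic read | benchmarks = low control EC20 acetylcholine (0%), high control EC100 acetylcholine (100%) | repeats = singlicate, one well per test compound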
CHRM5 antagonist: antagonists of human muscarinic M5 receptor (CHRM5). P08912. CHO-hM5 cells, Fluo-8 calcium fluorescence, ACh EC80. inhibition, % at 3 µM. hit rate 0.59% among 360,000;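 active = inhibition above a per-plate cutoff, the mean of that plate's test compounds plus 3 SD, cut at about 27% in these data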;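 also: 0% = acetylcholine EC80 with DMSO and 100% = DMSO without agonist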
CHRM5 agonist: agonists of human muscarinic M5 receptor (CHRM5); P08912; CHO-K1 hM5 cells, Fluo-8 calcium fluorescence; 0% DMSO wells, 100% maximal acetylcholine response; activation, % at 3 µM; hit rate 0.19% among 360,000;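 active = activation above the run's mean over test compounds plus 3 SD, cut at about 23% in these data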;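 also: signal is peak over basal fluorescence ratio across the kinetic read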
CHRM4 PAM: positive allosteric modulators of human muscarinic M4 receptor; activation, % at 3 µM; P08173; AID 624126; CHO-K1 hM4/Gqi5, Fluo-8 calcium fluorescence, ACh EC20; 0% = ACh EC20, 100% = maximal ACh; hit rate 0.4% among 360,000;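 active = activation above its plate's cutoff, the mean activation of sample wells plus 3 SD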
* hit, by the source's call; ! = a repeat was not active. Only some compounds are listed: those with a hit (about 1.8% of all), similar ones and a draw of the others.

SMILES | CHRM4 antagonist | CHRM4 agonist | CHRM5 PAM | CHRM5 antagonist | CHRM5 agonist | CHRM4 PAM
CC(C)(C)N1C(=O)c2ccccc2NC(=O)C1C(=O)Nc1ccc2c(c1)OCCO2 (configuration not stated) | 1 | 4 | -2 | 5 | 0 | 6
O=S(=O)(NCC[C@@H]1CC[C@H](NS(=O)(=O)c2cccc(F)c2)[C@@H](CO)O1)c1cccc(F)c1 | -7 | 1 | -12 | 14 | -3 | 7
COc1ccccc1/C=C/C(=O)OCC(=O)c1c(N)n(C)c(=O)n(C)c1=O | 6 | 1 | 19* | 4 | 2 | 8
CCCCNC(=O)C(NC(=O)c1cccc2ccccc12)C(=O)c1ccccc1 (configuration not stated) | -3 | 1 | -4 | 0 | 1 | -2
COc1ccccc1CNC(=O)C1Cc2cc(S(=O)(=O)N3CCCC3)ccc2N1C(C)=O (configuration not stated) | 7 | 2 | 3 | 12 | -2 | 6
COC(=O)[C@@]12C[C@@H](CC(=O)NCc3ccccc3)C(=O)N(Cc3ccccc3)C1=CCC(C)(C)C2 | 12 | 8 | -1 | 7 | 0 | -3
CCCC(=O)Nn1cnc2c(c1=O)C1(CCCCC1)Cc1ccccc1-2 | 4 | 0 | -3 | 6 | -6 | -3
CCOC(=O)c1cnc2ccccc2c1NCCO | 0 | 0 | -10 | 0 | -12 | 5
Cn1c(=O)cc(OCCCC(=O)Nc2cccnc2)c2ccccc21 | 37* | 2 | 13 | 3 | -2 | 21
O=C(O)C(Cc1c[nH]c2ccccc12)NS(=O)(=O)c1ccc2ccccc2c1 (configuration not stated) | -16 | 0 | 7 | -13 | -2 | 20*
CCCNC(=O)C1(C)CCN(Cc2noc(-c3ccccc3OC)n2)C1 (configuration not stated) | -22 | 0 | 6 | 1 | 0 | 14
Cc1cccc(NC(=O)CCS(=O)(=O)c2ccc3nc(C)sc3c2)c1 | -6 | 2 | 6 | -4 | 3 | 9
COc1ccccc1-c1csc(C(C)(O)c2cccc(F)c2)n1 (configuration not stated) | -10 | -1 | -1 | 1 | -1 | 0
Cc1nc2ccccc2n1CC(=O)NCCN1CCOCC1 | 32* | 1 | 1 | 0 | 1 | 28
N#Cc1ccc2[nH]cc(C3c4cc(F)ccc4C=C(c4ccsc4)N3c3ccc(C#CCCO)cc3)c2c1 (configuration not stated) | 41* | 2 | -9 | 4 | -5 | -15
CN(C)c1ccc(CNC(=O)CN(C)S(=O)(=O)c2ccc3c(c2)c(=O)n(C)c(=O)n3C)cc1 | 0 | 1 | 10 | -13 | -4 | 17*
O=C(NCC(c1ccco1)N1CCCC1)c1cccc(NS(=O)(=O)c2ccccc2)c1 (configuration not stated) | 74* | 1 | -7 | 7 | -8 | -18
COc1ccc2cc3[n+](cc2c1OC)CCc1cc2c(cc1-3)OCO2 | 41*! | 0 | -4 | -3 | 0 | -14
CCOC(=O)C1(C)CCN1C(=O)c1ccc(SC(F)(F)F)cc1 (configuration not stated) | -8 | 1 | -2 | 1 | 0 | 0
Cc1oc(-c2ccccc2Cl)nc1CS(=O)CC(=O)NCc1ccc2c(c1)OCO2 (configuration not stated) | -10 | 2 | 23* | -26 | -1 | 3
O=C(NCCc1cn2ccccc2n1)c1cc(COc2ccc3ncccc3c2)on1 | 36* | 31 | -32 | 33* | 6 | -28
COc1ccc(CCNC(=O)C(F)(F)F)cc1S(N)(=O)=O | -4 | 2 | 2 | 0 | 0 | 18
COc1ccc(Cn2cc(CN3CC(N4CCN(CCN(C)C)CC4)CS3(=O)=O)nn2)cc1 (configuration not stated) | -6 | 1 | -1 | -5 | 1 | 6
Cc1ccc(-n2nc3ccc(N)cc3n2)cc1C | -4 | 1 | 21* | -15 | 13 | 16*
Cc1onc(-c2ccccc2)c1C(=O)NNC(=S)NC(=O)c1ccc2c(c1)OCO2 | 5 | 70* | -10 | 13 | 21 | -10
SMILES | CHRM4 antagonist | CHRM4 agonist | CHRM5 PAM | CHRM5 antagonist | CHRM5 agonist | CHRM4 PAM
O=C(/C=C/c1ccccc1)N1c2ccccc2Sc2ccc(C(F)(F)F)cc21 | -7 | 0 | 7 | 7 | 2 | 29*
C[C@@H](NC(=O)Cn1cnc2c(OCc3ccccc3)ncnc21)c1cccc2ccccc12 | 57* | 14 | 3 | -4 | 6 | 56*
CCN(CC)CCNC(=O)C12CC3CC(CC(C3)C1)C2 | 42* | 0 | -4 | -3 | -7 | -13
Cc1ccc(C(=O)NC(C)c2ccc(F)cc2)cc1 (configuration not stated) | 1 | 0 | -3 | 7 | -4 | 6
O=C(CN1CCCCC1)N1c2ccccc2Oc2ccccc21 | 37* | 1 | -22 | 23 | -8 | -20
COc1ccc(CN2CC[C@@H]3CN(C(C)=O)[C@H](c4ccccc4Br)C[C@@H]32)cc1 | -25 | 1 | 1 | -7 | -6 | -2
O=C(Nc1nnc(SCCC2OCCO2)s1)C1CC(=O)N(c2ccccc2)C1 (configuration not stated) | -8 | 3 | 0 | -5 | -1 | -3
O=C(COc1ccccc1)Nc1cccc(-c2nc3cc4ccccc4cc3[nH]2)c1 | 30* | 14 | -22 | 18 | 1 | -22
CC1(c2nnnn2Cc2ccccc2)CCC(=O)N1CCOc1ccccc1 (configuration not stated) | -4 | 2 | -1 | 3 | 3 | 7
Cc1ccc(OCCNC(=O)C(=O)NCc2ccco2)cc1 | 27* | 1 | -7 | -3 | -2 | -18
COc1ccc(C(N)c2csc(Nc3cc(Oc4ccccc4)ncn3)n2)cc1 (configuration not stated) | 41* | 29 | -18 | 30* | 3 | -14
Cc1ccsc1CNC(=O)C1(C)CCN1C(C)C (configuration not stated) | 8 | 1 | -4 | 10 | -3 | 0
CC(C)C(=O)Nc1cccc(-c2nc3ncccc3o2)c1 | 8 | 3 | -6 | 9 | -1 | 1
Cn1cc(CNC(=O)c2cc(COc3ccc4c(c3)CCCC4)on2)cn1 | 3 | 8 | -2 | 4 | -4 | 3
O=C(Cn1ncc2c([nH]c3ccccc32)c1=O)NCCc1ccc(Cl)cc1 | 4 | 1 | -5 | 8 | -1 | -3
CC(=O)c1ccc(NC(=O)Nc2cccc(Cl)c2)cc1 | 12 | 15 | -21 | 28* | 8 | -8
O=C(Nc1c[nH]c(=O)[nH]c1=O)c1cccc(F)c1 | -2 | 1 | -4 | 13 | -3 | 0
